Measurements published in ChEMBL document CHEMBL1154198, “Chemical genetics of Plasmodium falciparum” (Nature, 2010).

Tests used:
Plasmodium falciparum [1] = experiment: ST_JUDE: Plasmodium falciparum 3D7 EC50 (uM) as measured by SYBR green dye; assay type: functional, organism-based
Plasmodium falciparum [2] = experiment: ST_JUDE: Plasmodium falciparum K1 EC50 (uM) as measured by SYBR green dye; assay type: functional, organism-based
Plasmodium falciparum [3] = experiment: ST_JUDE: Cytotoxicity against Plasmodium falciparum 3D7; assay type: functional, organism-based
Procedure, shortened: (§1)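 Asexual P. falciparum grown in human erythrocytes, exposed to compounds for 72 h, and growth read as the DNA quantity in treated versus control cultures. Dose-response run at 12 concentrations from 10 μM to 5 nM.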

Plasmodium falciparum [4] = experiment: ST_JUDE: Cytotoxicity against Plasmodium falciparum K1; assay type: functional, organism-based; procedure, shortened: as §1
Plasmodium falciparum [5] = experiment: ST_JUDE: Cytotoxicity against Plasmodium falciparum V1/S; assay type: functional, organism-based
Toxoplasma gondii = experiment: ST_JUDE: Growth inhibition of to Toxoplasma gondii, in human U-2OS cells, as measured by luciferase.; assay type: functional, organism-based; conditions: RH, U2OS
Procedure, shortened: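 T. gondii parasites engineered to express luciferase; drug sensitivity read by luminescence.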

Trypanosoma brucei = experiment: ST_JUDE: Cytotoxicity using luciferase to measure ATP as an indicator of the viability of Trypanosoma brucei; assay type: functional, organism-based
Leishmania major = experiment: ST_JUDE: Cytotoxicity using Alamar Blue to measure viability of Leishmania major; assay type: functional, organism-based
Procedure, shortened: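 L. major promastigotes; drug susceptibility read with Alamar Blue.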

[6] = ST_JUDE: Cytotoxicity using luciferase to measure ATP as an indicator of the viability of human foreskin fibroblast cells (BJ); assay type: toxicity, cell-based
[7] = ST_JUDE: Cytotoxicity using luciferase to measure ATP as an indicator of the viability of human epithelial hepatocellular carcinoma cells (HepG2); assay type: toxicity, cell-based
[8] = ST_JUDE: Cytotoxicity using luciferase to measure ATP as an indicator of the viability of human epithelial embryonic kidney cells (HEK293); assay type: toxicity, cell-based
[9] = ST_JUDE: Cytotoxicity using luciferase to measure ATP as an indicator of the viability of human Burkitt''s lymphoma lymphoblast cells (Raji); assay type: toxicity, cell-based
Plasmodium falciparum [10] = experiment: ST_JUDE: Cytotoxicity against Plasmodium falciparum Dd2; assay type: functional, organism-based
Plasmodium falciparum [11] = experiment: ST_JUDE: Cytotoxicity against Plasmodium falciparum W2; assay type: functional, organism-based
Plasmodium falciparum [12] = experiment: ST_JUDE: Cytotoxicity against Plasmodium falciparum SB-A6; assay type: functional, organism-based
Plasmodium falciparum [13] = experiment: ST_JUDE: Cytotoxicity against Plasmodium falciparum D10 transfected with yeast DHOD; assay type: functional, organism-based

SMILES	EC50 (Plasmodium falciparum [1])	EC50 (Plasmodium falciparum [2])	EC50 (Plasmodium falciparum [3])	EC50 (Plasmodium falciparum [4])	EC50 (Plasmodium falciparum [5])	EC50 (Toxoplasma gondii)	EC50 (Trypanosoma brucei)	EC50 (Leishmania major)	EC50 [6]	EC50 [7]	EC50 [8]	EC50 [9]	EC50 (Plasmodium falciparum [10])	EC50 (Plasmodium falciparum [11])	EC50 (Plasmodium falciparum [12])	EC50 (Plasmodium falciparum [13])
CCO/C(O)=C1\C(C)=NC2=C(C(=O)CC(c3ccc(OC)c(OC)c3)C2)C1c1ccc([N+](=O)[O-])cc1 (centres undefined)	177 nM	120 nM	170 nM	272 nM	597 nM	> 24100 nM	8230 nM	> 18800 nM	> 43900 nM	> 43900 nM	> 43900 nM	> 43900 nM	600 nM	239 nM	228 nM	267 nM
O=[N+]([O-])c1cc(CN2CCN(c3cccc(C(F)(F)F)c3)CC2)c2cccnc2c1O	1280 nM	1190 nM	676 nM	> 8180 nM	> 8180 nM	> 17500 nM	1350 nM	> 13600 nM	> 31900 nM	> 31900 nM	> 31900 nM	> 31900 nM	791 nM	> 8180 nM	642 nM	1080 nM
CCCO/C(O)=C1\C(C)=NC2=C(C(=O)CC(c3ccc(OC)c(OC)c3)C2)C1c1ccc(F)cc1 (centres undefined)	61.3 nM	24 nM	96.4 nM	121 nM	155 nM	> 19900 nM	5920 nM	> 15600 nM	> 36300 nM	> 36300 nM	> 36300 nM	> 36300 nM	95.2 nM	56.6 nM	60.3 nM	58 nM
Fc1ccc(Nc2nc(NCc3ccccc3)c3ccccc3n2)cc1	902 nM	782 nM	626 nM	962 nM	2580 nM	> 22300 nM	7890 nM	2.4 nM	15200 nM	6780 nM	16800 nM	13700 nM	644 nM	3540 nM	321 nM	868 nM
C=CCN1C=CC=C/C1=C\c1sc2ccccc2[n+]1CC	2310 nM	1440 nM	1290 nM	1890 nM	2000 nM	> 11800 nM	2670 nM	12.2 nM	> 21600 nM	> 21600 nM	> 21600 nM	2820 nM	920 nM	> 5540 nM	1600 nM	2920 nM
CCN(CC)CCCOC(=O)c1c(C)oc2cc3c(C(=O)OCCCN(CC)CC)c(C)oc3cc12	538 nM	1270 nM	2140 nM	2890 nM	> 9980 nM	10900 nM	5220 nM	> 16600 nM	> 38900 nM	4710 nM	29200 nM	23700 nM	273 nM	790 nM	537 nM	1730 nM
C=CCn1c(=N)n(CC(O)c2ccc(Cl)c(Cl)c2)c2ccccc21 (centres undefined)	334 nM	181 nM	1080 nM	602 nM	788 nM	> 24500 nM	8340 nM	> 19100 nM	> 44700 nM	16400 nM	39200 nM	26400 nM	434 nM	512 nM	2530 nM	2630 nM
CN1/C(=C/c2cccc[n+]2C)Sc2ccccc21	540 nM	389 nM	567 nM	605 nM	503 nM	> 15500 nM	3950 nM	108 nM	> 28300 nM	> 28300 nM	> 28300 nM	4050 nM	771 nM	495 nM	681 nM	879 nM

Further lines, with some results ahead:

EC50 (Plasmodium falciparum [1])	EC50 (Plasmodium falciparum [2])	SMILES	EC50 (Plasmodium falciparum [3])	EC50 (Plasmodium falciparum [4])	EC50 (Plasmodium falciparum [5])	EC50 (Toxoplasma gondii)	EC50 (Trypanosoma brucei)	EC50 (Leishmania major)	EC50 [6]	EC50 [7]	EC50 [8]	EC50 [9]	EC50 (Plasmodium falciparum [10])	EC50 (Plasmodium falciparum [11])	EC50 (Plasmodium falciparum [12])	EC50 (Plasmodium falciparum [13])
529 nM	1830 nM	C[N+](C)(C)c1nc(N2CCOCC2)nc(N(c2ccccc2)c2ccccc2)n1	396 nM	1510 nM	1840 nM	> 23500 nM	5590 nM	> 18300 nM	> 42800 nM	> 42800 nM	> 42800 nM	10600 nM	1300 nM	5820 nM	626 nM	880 nM
348 nM	692 nM	CCN(C(C)=O)C1=C(N2CCOCC2)C(=O)c2ccccc2C1=O	431 nM	439 nM	514 nM	3210 nM	5670 nM	> 13900 nM	8990 nM	3200 nM	> 32500 nM	2730 nM	380 nM	> 8340 nM	611 nM	467 nM
497 nM	182 nM	Cc1ccccc1/N=C1\C=C(NS(=O)(=O)c2ccc(F)cc2)c2ccccc2C1=O	221 nM	98.1 nM	114 nM	> 19100 nM	946 nM	> 14900 nM	5880 nM	6130 nM	6290 nM	3140 nM	435 nM	216 nM	303 nM	161 nM
7610 nM	424 nM	Cc1oc2c(c1C(=O)NCCC(C)C)C(=O)c1ccccc1C2=O	1230 nM	1170 nM	> 10900 nM	> 23300 nM	2380 nM	> 18200 nM	> 42500 nM	> 42500 nM	> 42500 nM	> 42500 nM	2340 nM	> 10900 nM	1120 nM	842 nM
557 nM	472 nM	CCc1ccc(S(=O)(=O)NC2=C/C(=N\c3ccccc3)C(=O)c3ccccc32)cc1	284 nM	276 nM	404 nM	> 16900 nM	1460 nM	> 13200 nM	5650 nM	4290 nM	5210 nM	2660 nM	575 nM	484 nM	340 nM	373 nM
367 nM	140 nM	Cc1ccc2c(c1)S/C(=C\c1sc3ccccc3[n+]1C)N2CCO	548 nM	567 nM	577 nM	> 13000 nM	11000 nM	112 nM	> 23700 nM	> 23700 nM	> 23700 nM	3090 nM	426 nM	495 nM	603 nM	438 nM
525 nM	840 nM	CCOc1cc(C2CC(=O)NC3=C2C(=O)CC(c2ccc(OC)cc2)C3)cc(Cl)c1O (centres undefined)	976 nM	1040 nM	1180 nM	> 24300 nM	> 42600 nM	> 19000 nM	> 44400 nM	> 44400 nM	> 44400 nM	> 44400 nM	1310 nM	637 nM	1230 nM	1160 nM
98.9 nM	95.6 nM	CCCCOc1ccc(N(C(C)=O)C2=C(N3CCOCC3)C(=O)c3ccccc3C2=O)cc1	70.8 nM	66 nM	36.4 nM	> 17100 nM	4010 nM	> 13400 nM	> 31200 nM	3890 nM	10900 nM	3820 nM	488 nM	930 nM	28.9 nM	21.2 nM
277 nM	150 nM	CCc1ccc(S(=O)(=O)NC2=C/C(=N\c3ccccc3OC)C(=O)c3ccccc32)cc1	954 nM	377 nM	327 nM	> 21800 nM	1980 nM	> 17000 nM	6800 nM	10300 nM	9010 nM	2760 nM	677 nM	> 10200 nM	531 nM	406 nM
188 nM	128 nM	CCOc1ccc(/C=C/c2nc(=O)c3ccccc3o2)cc1	345 nM	392 nM	601 nM	273 nM	> 38300 nM	> 17100 nM	> 39900 nM	> 39900 nM	> 39900 nM	> 39900 nM	307 nM	73.1 nM	> 10200 nM	> 10200 nM
728 nM	371 nM	CCCCCOc1ccc(N(C(C)=O)C2=C(N3CCCCC3)C(=O)c3ccccc3C2=O)cc1	193 nM	129 nM	114 nM	> 16100 nM	4140 nM	> 12600 nM	> 29300 nM	9760 nM	> 29300 nM	4100 nM	754 nM	386 nM	110 nM	61.5 nM
